Columns and labels:
[1] = target: Focal adhesion kinase 1 (Homo sapiens) (UniProt Q05397); assay: Inhibition of FAK at 10 uM by HTRF assay relative to control
Summary of the method: (§1)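 HTRF kinase assay, one panel of kinases. Inhibitor stock 50 µM in 100% DMSO; tested at 10 µM. ATP and substrate at final levels near Km. Final buffer: 50 mM Hepes/NaOH pH 7.4, 40 µM Na3VO4, 0.005% Tween-20, 1 mM DTT, MnCl2 or MgCl2 at kinase-dependent levels. Started by adding ATP/substrate. Reaction run at room temperature, time varied by kinase. Detection mix in 50 mM Hepes pH 7.4, 0.1% BSA, 150 mM KF, incubated ≥1 h at room temperature. Activity expressed as % of uninhibited control; n=2.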

[2] = target: Tyrosine-protein kinase Lyn (Homo sapiens) (UniProt P07948); assay: Inhibition of Lyn at 10 uM by HTRF assay relative to control; summary of the method: as §1
Sequence of Tyrosine-protein kinase Lyn (Homo sapiens) (P07948 2-512 limits assumed): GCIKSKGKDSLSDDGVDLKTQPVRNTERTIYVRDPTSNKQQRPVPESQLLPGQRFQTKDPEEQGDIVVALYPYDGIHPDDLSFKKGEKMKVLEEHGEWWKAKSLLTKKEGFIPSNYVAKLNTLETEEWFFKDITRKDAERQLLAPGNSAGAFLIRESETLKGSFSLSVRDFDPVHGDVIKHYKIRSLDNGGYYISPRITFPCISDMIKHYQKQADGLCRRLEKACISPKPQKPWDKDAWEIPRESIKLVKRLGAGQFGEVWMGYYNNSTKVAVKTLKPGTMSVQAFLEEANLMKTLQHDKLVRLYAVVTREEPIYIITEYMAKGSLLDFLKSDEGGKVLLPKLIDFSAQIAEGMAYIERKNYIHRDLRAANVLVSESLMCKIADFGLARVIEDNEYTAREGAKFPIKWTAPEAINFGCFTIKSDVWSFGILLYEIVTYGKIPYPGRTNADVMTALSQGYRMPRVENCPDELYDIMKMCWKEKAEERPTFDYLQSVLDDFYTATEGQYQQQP

[3] = target: Tyrosine-protein kinase ABL1 (Homo sapiens) (UniProt P00519); assay: Inhibition of Abl at 10 uM by HTRF assay relative to control; summary of the method: as §1
Sequence of Tyrosine-protein kinase ABL1 (Homo sapiens) (P00519 whole entry): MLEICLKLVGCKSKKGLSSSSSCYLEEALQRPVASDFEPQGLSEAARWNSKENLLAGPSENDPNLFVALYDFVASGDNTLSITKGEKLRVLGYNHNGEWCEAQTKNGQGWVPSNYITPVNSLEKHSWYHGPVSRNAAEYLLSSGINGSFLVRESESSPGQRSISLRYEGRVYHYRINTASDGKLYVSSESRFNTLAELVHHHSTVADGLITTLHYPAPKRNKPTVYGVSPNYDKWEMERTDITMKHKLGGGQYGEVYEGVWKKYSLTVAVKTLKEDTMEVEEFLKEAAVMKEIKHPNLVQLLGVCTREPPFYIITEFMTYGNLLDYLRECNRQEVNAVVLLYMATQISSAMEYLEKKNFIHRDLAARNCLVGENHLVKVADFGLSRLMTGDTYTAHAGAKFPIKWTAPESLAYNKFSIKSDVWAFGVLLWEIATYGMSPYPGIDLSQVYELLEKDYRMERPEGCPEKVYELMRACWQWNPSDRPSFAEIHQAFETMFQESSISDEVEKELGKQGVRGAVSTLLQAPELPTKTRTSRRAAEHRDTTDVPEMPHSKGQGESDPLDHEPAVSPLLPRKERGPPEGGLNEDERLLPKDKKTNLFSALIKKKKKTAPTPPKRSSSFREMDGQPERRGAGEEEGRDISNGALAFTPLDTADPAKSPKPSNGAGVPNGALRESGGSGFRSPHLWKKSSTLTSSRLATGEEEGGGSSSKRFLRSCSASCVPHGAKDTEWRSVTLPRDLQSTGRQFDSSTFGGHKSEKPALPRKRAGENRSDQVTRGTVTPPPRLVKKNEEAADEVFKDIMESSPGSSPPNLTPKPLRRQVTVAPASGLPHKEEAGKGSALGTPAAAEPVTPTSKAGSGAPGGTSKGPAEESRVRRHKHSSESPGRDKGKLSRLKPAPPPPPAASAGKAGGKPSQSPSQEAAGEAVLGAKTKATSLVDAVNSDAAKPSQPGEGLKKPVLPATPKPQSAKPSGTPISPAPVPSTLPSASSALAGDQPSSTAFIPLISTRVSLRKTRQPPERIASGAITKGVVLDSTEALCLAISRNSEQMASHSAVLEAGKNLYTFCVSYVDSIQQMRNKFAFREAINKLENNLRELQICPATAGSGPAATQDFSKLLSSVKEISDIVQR

[4] = target: T1, Mitogen-activated protein kinase 12 (Homo sapiens) (UniProt P53778); assay: Inhibition of p38-gamma at 10 uM by HTRF assay relative to control; summary of the method: as §1
T1 sequence (whole entry): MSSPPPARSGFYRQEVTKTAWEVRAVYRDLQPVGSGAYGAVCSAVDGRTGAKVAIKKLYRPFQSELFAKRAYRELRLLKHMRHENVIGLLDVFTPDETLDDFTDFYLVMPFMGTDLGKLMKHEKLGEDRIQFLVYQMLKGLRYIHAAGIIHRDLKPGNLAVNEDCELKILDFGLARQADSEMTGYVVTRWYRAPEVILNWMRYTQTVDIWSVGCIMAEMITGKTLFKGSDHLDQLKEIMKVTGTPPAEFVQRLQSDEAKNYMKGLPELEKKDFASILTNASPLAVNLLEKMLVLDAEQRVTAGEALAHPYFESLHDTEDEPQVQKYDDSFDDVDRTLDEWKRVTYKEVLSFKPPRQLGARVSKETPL

[5] = Inhibition of PKA at 10 uM by HTRF assay relative to control; summary of the method: as §1
[6] = target: MAP kinase-activated protein kinase 2 (Homo sapiens) (UniProt P49137); assay: Inhibition of MAPKAPK2 at 10 uM by HTRF assay relative to control; summary of the method: as §1
Sequence of MAP kinase-activated protein kinase 2 (Homo sapiens) (P49137 whole entry, looked up): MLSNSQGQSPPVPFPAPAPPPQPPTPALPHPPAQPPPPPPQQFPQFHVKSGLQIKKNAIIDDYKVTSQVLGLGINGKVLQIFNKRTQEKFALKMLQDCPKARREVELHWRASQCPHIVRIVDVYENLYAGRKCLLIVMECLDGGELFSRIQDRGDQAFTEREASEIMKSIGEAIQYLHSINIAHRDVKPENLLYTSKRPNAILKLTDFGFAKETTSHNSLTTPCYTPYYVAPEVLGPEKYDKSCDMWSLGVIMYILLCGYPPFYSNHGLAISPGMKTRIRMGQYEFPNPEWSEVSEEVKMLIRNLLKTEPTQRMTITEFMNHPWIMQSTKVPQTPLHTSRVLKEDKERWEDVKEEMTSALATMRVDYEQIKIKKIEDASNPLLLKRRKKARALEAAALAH

[7] = target: T2, Calcium/calmodulin-dependent protein kinase type IV (Homo sapiens) (UniProt Q16566); assay: Inhibition of CaMK4 at 10 uM by HTRF assay relative to control; summary of the method: as §1
T2 sequence (whole entry): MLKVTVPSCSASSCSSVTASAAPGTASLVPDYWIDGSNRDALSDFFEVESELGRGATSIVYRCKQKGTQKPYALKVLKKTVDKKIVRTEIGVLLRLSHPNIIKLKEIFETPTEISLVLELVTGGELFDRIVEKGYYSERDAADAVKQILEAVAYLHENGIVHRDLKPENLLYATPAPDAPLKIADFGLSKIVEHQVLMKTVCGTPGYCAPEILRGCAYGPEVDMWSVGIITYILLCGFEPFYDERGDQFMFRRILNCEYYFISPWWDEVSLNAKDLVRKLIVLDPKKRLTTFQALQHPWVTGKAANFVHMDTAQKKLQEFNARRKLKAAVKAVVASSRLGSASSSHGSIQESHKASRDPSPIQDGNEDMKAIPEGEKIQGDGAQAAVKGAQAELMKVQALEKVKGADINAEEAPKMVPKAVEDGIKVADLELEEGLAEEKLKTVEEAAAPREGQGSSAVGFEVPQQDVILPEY

[8] = target: T3, Tyrosine-protein kinase JAK3 (Homo sapiens) (UniProt P52333); assay: Inhibition of JAK3 at 10 uM by HTRF assay relative to control; summary of the method: as §1
T3 sequence (whole entry): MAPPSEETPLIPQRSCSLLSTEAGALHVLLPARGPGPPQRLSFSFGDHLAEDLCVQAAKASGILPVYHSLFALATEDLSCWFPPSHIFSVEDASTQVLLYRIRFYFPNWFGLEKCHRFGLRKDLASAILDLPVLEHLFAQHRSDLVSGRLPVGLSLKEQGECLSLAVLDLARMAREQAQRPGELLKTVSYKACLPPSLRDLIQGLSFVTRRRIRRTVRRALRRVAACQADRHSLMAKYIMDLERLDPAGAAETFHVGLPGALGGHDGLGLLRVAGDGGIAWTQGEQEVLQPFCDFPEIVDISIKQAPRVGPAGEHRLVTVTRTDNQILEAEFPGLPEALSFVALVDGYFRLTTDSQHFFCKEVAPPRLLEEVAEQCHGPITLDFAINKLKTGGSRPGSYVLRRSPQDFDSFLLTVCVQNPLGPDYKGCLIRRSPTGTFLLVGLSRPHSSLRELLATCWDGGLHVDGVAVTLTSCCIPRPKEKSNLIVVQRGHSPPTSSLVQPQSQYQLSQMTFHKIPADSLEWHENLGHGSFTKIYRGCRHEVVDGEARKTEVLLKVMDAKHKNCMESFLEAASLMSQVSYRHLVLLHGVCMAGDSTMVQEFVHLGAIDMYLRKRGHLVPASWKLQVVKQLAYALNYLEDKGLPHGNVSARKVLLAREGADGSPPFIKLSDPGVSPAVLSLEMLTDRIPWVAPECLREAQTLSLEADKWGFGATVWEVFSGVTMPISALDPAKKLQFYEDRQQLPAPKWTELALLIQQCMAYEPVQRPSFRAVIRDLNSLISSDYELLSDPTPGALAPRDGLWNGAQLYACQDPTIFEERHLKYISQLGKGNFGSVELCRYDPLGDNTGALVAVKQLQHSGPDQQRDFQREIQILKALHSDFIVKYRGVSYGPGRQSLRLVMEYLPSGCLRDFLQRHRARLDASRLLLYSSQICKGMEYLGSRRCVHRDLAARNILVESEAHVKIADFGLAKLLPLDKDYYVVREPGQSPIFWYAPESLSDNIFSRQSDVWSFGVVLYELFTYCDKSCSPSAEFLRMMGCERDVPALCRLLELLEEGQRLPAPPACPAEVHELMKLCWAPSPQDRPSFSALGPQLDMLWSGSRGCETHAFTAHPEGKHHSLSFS

[9] = target: High affinity nerve growth factor receptor (Homo sapiens) (UniProt P04629); assay: Inhibition of TrkA at 10 uM by HTRF assay relative to control; summary of the method: as §1
Sequence of High affinity nerve growth factor receptor (Homo sapiens) (P04629 33-796 limits assumed): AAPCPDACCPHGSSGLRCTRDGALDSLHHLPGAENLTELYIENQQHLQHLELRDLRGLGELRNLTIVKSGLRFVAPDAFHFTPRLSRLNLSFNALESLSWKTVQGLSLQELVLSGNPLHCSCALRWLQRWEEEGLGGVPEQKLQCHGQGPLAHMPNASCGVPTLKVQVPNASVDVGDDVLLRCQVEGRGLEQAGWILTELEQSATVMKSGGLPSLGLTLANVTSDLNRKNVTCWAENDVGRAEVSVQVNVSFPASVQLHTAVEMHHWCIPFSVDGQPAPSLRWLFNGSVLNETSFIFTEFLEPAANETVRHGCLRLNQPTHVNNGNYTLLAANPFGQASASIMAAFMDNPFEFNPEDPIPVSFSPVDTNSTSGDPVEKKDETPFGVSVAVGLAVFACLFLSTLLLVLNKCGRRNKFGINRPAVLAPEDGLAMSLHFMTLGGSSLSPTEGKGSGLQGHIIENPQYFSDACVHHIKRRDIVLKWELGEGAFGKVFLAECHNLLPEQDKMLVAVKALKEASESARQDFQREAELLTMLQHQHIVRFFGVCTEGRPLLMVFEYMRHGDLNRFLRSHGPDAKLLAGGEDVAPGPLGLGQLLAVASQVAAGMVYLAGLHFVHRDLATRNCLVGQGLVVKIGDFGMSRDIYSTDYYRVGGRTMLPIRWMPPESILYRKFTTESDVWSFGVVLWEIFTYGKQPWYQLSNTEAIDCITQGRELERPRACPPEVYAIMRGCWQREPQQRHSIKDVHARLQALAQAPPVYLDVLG

[10] = target: Platelet-derived growth factor receptor beta (Homo sapiens) (UniProt P09619); assay: Inhibition of PDGFRbeta at 10 uM by HTRF assay relative to control; summary of the method: as §1
[11] = target: Ribosomal protein S6 kinase beta-1 (Homo sapiens) (UniProt P23443); assay: Inhibition of p70S6K at 10 uM by HTRF assay relative to control; summary of the method: as §1
Sequence of Ribosomal protein S6 kinase beta-1 (Homo sapiens) (P23443 whole entry, looked up): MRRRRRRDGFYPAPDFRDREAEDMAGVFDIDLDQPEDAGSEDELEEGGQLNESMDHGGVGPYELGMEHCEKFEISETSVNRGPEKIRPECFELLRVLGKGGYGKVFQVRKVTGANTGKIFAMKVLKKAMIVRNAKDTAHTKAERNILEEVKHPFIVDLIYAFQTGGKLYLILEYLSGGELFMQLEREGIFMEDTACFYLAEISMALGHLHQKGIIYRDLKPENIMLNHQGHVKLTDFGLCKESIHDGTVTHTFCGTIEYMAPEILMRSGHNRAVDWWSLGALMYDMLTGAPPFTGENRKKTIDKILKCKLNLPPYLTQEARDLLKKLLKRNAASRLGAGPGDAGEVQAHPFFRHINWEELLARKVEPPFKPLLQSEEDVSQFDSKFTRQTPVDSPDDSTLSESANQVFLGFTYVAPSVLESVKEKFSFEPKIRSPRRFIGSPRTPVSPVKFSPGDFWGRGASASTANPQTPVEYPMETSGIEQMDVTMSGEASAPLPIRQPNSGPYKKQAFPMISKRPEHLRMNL

Sequence of Focal adhesion kinase 1 (Homo sapiens) (Q05397 2-1052 limits assumed): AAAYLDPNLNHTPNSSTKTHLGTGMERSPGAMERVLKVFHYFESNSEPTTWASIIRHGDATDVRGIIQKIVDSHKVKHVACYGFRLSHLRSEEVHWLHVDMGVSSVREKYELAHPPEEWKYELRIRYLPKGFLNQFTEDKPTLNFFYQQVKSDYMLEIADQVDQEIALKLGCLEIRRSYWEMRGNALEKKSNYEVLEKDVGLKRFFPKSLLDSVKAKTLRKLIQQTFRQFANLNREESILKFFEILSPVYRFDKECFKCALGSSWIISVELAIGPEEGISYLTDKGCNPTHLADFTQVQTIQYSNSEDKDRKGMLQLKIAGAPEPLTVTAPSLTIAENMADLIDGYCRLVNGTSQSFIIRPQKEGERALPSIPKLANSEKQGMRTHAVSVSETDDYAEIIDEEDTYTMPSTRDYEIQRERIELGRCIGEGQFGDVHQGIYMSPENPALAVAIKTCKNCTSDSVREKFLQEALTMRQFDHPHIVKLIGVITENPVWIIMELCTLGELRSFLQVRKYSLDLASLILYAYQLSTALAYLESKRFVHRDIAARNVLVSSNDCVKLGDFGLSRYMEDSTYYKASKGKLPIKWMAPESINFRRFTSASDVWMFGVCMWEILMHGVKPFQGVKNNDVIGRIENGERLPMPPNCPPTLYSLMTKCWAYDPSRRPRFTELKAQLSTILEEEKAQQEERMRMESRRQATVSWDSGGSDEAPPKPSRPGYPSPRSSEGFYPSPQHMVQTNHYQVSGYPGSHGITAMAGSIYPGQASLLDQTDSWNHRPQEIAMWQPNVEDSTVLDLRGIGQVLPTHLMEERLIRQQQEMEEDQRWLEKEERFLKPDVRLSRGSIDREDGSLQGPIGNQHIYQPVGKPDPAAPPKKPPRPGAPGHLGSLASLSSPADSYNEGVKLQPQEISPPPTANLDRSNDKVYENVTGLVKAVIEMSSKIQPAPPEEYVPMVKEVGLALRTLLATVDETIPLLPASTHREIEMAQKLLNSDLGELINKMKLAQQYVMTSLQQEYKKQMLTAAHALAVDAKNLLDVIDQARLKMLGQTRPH

inhibition [1] [%] | inhibition [2] [%] | inhibition [3] [%] | inhibition [4] [%] | inhibition [5] [%] | inhibition [6] [%] | inhibition [7] [%] | inhibition [8] [%] | inhibition [9] [%] | inhibition [10] [%] | inhibition [11] [%] | SMILES
78 | 48 | 69 | 1 | 1 | 1 | 0 | 28 | 56 | 91 | 19 | CN(CCc1ccccn1)C(=O)c1cccc(Nc2nccc(Nc3ccc4ncsc4c3)n2)c1
4 | 8 | 11 | 0 | 0 | 0 | 0 | 0 | 8 | 8 | 14 | COc1cccc(Nc2cc(N3CCC[C@H]3C(=O)NCCN3CCCCC3)nc(N)n2)c1
0 | 2 | 5 | 0 | 0 | 0 | 0 | 0 | 0 | 5 | 7 | Cc1cc(C(=O)N2CCN(c3ncnc4c3CN(Cc3ccccc3)CC4)CC2)c(C)n1C
12 | 29 | 31 | 0 | 0 | 0 | 0 | 0 | 8 | 26 | 16 | O=C(NCc1ccncc1)c1cccc(Nc2cc(Nc3cccc(Br)c3)ncn2)c1
1 | 6 | 0 | 1 | 0 | 0 | 0 | 0 | 4 | 5 | 6 | Cc1cccc(Nc2nccc3c2CN(C(=O)c2cc(C)n(C)c2C)CC3)c1
4 | 13 | 7 | 2 | 1 | 3 | 0 | 16 | 5 | 14 | 10 | Nc1nc(Nc2ccc3ncsc3c2)cc(N2CCC[C@H]2C(=O)NCCc2cccc(I)c2)n1
9 | 9 | 11 | 0 | 0 | 0 | 0 | 11 | 8 | 13 | 3 | Cc1cccc(N(C)c2cc(Nc3cccc(C(=O)NCc4ccc(N(C)C)cc4)c3)ncn2)c1
2 | 13 | 0 | 3 | 0 | 2 | 0 | 0 | 9 | 4 | 9 | COC[C@@H]1CCCN1C(=O)[C@@H]1CCCN1c1cc(Nc2cccc(OC)c2)nc(N)n1
5 | 0 | 7 | 0 | 8 | 0 | 0 | 8 | 8 | 6 | 3 | COC[C@@H]1CCCN1C(=O)C1CCCN1c1cc(Nc2cccc(Br)c2)ncn1 (stereo not given in full)
17 | 9 | 11 | 0 | 0 | 4 | 0 | 6 | 7 | 24 | 9 | Cc1cccc(Nc2nccc(Nc3cccc(C(=O)NCc4ccc(N(C)C)cc4)c3)n2)c1
7 | 9 | 7 | 2 | 0 | 0 | 0 | 0 | 8 | 10 | 0 | Cc1cccc(Nc2ncnc3c2CN(C(=O)c2ccc(N(C)C)c4ccccc24)CC3)c1
0 | 0 | 3 | 4 | 0 | 1 | 0 | 1 | 8 | 8 | 8 | COC[C@@H]1CCCN1C(=O)[C@@H]1CCCN1c1nccc(Nc2ccccc2)n1
17 | 29 | 47 | 3 | 0 | 0 | 0 | 15 | 12 | 42 | 4 | CC(=O)N1CCN(C(=O)c2cccc(Nc3cc(N(C)c4cccc(C)c4)ncn3)c2)CC1
0 | 0 | 0 | 7 | 2 | 0 | 0 | 0 | 8 | 5 | 5 | Cc1cccc(Oc2ccnc(N3CCN(C(=O)c4c(C)noc4C)CC3)n2)c1
78 | 27 | 11 | 0 | 0 | 2 | 0 | 11 | 27 | 89 | 0 | O=C(NCCc1ccc(O)cc1)c1cccc(Nc2nccc(Nc3ccc4ncsc4c3)n2)c1
3 | 1 | 6 | 3 | 3 | 1 | 0 | 0 | 7 | 13 | 11 | Nc1nc(Nc2ccc(C(=O)NCCc3ccncc3)cc2)cc(N2CCOCC2)n1
3 | 7 | 2 | 2 | 0 | 0 | 0 | 0 | 7 | 6 | 6 | CN(C)CC(C)(C)CNC(=O)C1CCN(c2cc(N3CCOCC3)nc(N)n2)CC1
2 | 0 | 8 | 2 | 0 | 0 | 0 | 0 | 8 | 5 | 12 | CN(CCc1ccccn1)C(=O)[C@@H]1CCCN1c1nccc(Nc2ccccc2)n1
20 | 49 | 75 | 0 | 0 | 0 | 0 | 7 | 11 | 32 | 14 | Cc1cccc(Nc2cc(Nc3cccc(C(=O)N(CC(C)O)CC(C)O)c3)ncn2)c1 (stereo not given)
1 | 17 | 1 | 2 | 0 | 1 | 0 | 0 | 13 | 5 | 11 | Clc1ccc2sc(CN3CCN(c4ncnc5c4CN(Cc4ccccc4)CC5)CC3)cc2c1

From ChEMBL document CHEMBL1150387, “Development and experimental validation of a docking strategy for the generation of kinase-targeted libraries” (J Med Chem, 2008)
